Data set [1] deals with T1, C-X-C chemokine receptor type 4 (Homo sapiens, UniProt P61073). Nature of the data set: Antagonist activity at CXCR4 in human SupT1 cells assessed as inhibition of CXCL12-induced Ca2+ influx preincubated for 2 to 3 mins prior CXCL12-stimulation by fura-2/AM dye-based fluorescence analysis. It counts as functional, cell-based. Put shortly:
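Fura-2/AM-loaded SUP-T1 cells (2 μM dye, 5 μM probenecid, 30 min; 2 × 10^6 cells/mL in Hepes pH 7.4 saline with Ca2+/Mg2+, glucose, 0.025% BSA) were pre-incubated with peptide for 2–3 min, then stimulated with SDF-1α. Fluorescence was read at ex 340/380 nm, em 510 nm.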

Data set [2] relates to SUP-T1. Nature of the data set: Cytotoxicity against human SupT1 cells at 100 nM. It counts as cell-based. Conditions: sup-t1, 0.1 µM.
Data set [3] has as its target T1, C-X-C chemokine receptor type 4. Nature of the data set: Antagonist activity at CXCR4 in human SupT1 cells assessed as inhibition of CXCL12-induced cell migration at 100 nM preincubated for 2 hrs followed by CXCL12 addition measured after 3 hrs by Cell titer-Blue reagent-based transwell assay. The method, boiled down: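 SUP-T1 cells were washed in RPMI1640 with 0.5% BSA, and 1 × 10^6 cells were incubated with peptide for 2 h. Cells were then seeded in upper transwell chambers (5 μm pores) over a lower chamber with 10 nM SDF-1α, or buffer alone for background. Migration ran 3 h at 37°C. Migrated cells were expressed as % of seeded cells. At least three independent experiments, mean ± S.E.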
(In general: The colour change of resazurin is a common sign of viable cells or microbes.)

The target is the same in data set [4]. The data set can be described thus: Binding affinity to CXCR4 (unknown origin) expressed in CHO cells measured after 40 mins by 12G5 antibody competition assay. It counts as cell-based.
Data set [5] shares this target. The data set can be described thus: Agonist activity at CXCR4 in human SupT1 cells assessed as increase in Ca2+ influx by fura-2/AM dye-based fluorescence analysis. It counts as functional, cell-based. The method, boiled down: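 They were loaded at 10^7 cells/mL with 2 μM fura-2/AM and 5 μM probenecid for 30 min, then resuspended at 2 × 10^6 cells/mL. After a 2 min baseline, peptide was added. Ex 340/380 nm, em 510 nm.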

Active and inactive are the calls of the source. The calls are words filed in the database; no cut-off is given here. Non-standard residues stand in square brackets, D forms with d. Residues, ends and D or L forms follow the SMILES beside them.

T1 sequence (P61073 whole entry): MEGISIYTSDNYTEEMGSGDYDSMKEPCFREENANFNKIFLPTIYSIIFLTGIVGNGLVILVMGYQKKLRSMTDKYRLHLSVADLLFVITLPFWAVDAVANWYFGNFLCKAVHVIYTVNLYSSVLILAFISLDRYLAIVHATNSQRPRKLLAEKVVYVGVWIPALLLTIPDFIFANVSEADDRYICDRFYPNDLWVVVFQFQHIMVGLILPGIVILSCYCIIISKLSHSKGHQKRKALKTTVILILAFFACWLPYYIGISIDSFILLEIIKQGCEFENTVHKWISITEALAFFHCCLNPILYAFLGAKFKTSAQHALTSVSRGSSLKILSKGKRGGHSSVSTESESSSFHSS

In general, inhibition refers to the share of the control response that was lost under treatment. `CC(C)C[C@@H](N)C(=O)NCC(=O)N[C@H](C)C(=O)N[C@H](CO)C(=O)N[C@H](Cc1c[nH]c2ccccc12)C(=O)N[C@H](Cc1cnc[nH]1)C(=O)N[C@H](CCCNC(=N)N)C(=O)N1CCC[C@@H]1C(=O)N[C@H](C)C(=O)N[C@H](CCCCN)C(=O)NCCOCCOCCOCCC(=O)NCCCC[C@H](NC(=O)CCOCCOCCOCCNC(=O)[C@@H](CCCCN)NC(=O)[C@@H](C)NC(=O)[C@H]1CCCN1C(=O)[C@@H](CCCNC(=N)N)NC(=O)[C@@H](Cc1cnc[nH]1)NC(=O)[C@@H](Cc1c[nH]c2ccccc12)NC(=O)[C@@H](CO)NC(=O)[C@@H](C)NC(=O)CNC(=O)[C@H](N)CC(C)C)C(N)=O`: the “antagonist activity (qualitative)” value in data set [1] was “Active”. The Activity result in data set [2] was “Non-Toxic”. Also, the inhibition in data set [3] is 21%.
By IC50 is commonly meant the point on the concentration scale where inhibition reaches its midpoint. Take `CC(C)C[C@@H](N)C(=O)NCC(=O)N[C@H](C)C(=O)N[C@H](CO)C(=O)N[C@H](Cc1c[nH]c2ccccc12)C(=O)N[C@H](Cc1cnc[nH]1)C(=O)N[C@H](CCCNC(=N)N)C(=O)N1CCC[C@@H]1C(=O)N[C@H](CC(=O)O)C(=O)N[C@H](CCCCN)C(=O)O` (H-[dL]G[dA][dS][dW][dH][dR][dP][dD][dK]-OH): the concentration for half-maximal inhibition (IC50) in data set [4] (read-out: IC50) was determined as 2000 nM.
For `CC(C)C[C@@H](N)C(=O)NCC(=O)N[C@H](C)C(=O)N[C@H](CO)C(=O)N[C@H](Cc1c[nH]c2ccccc12)C(=O)N[C@H](Cc1cnc[nH]1)C(=O)N[C@H](CCCNC(=N)N)C(=O)N1CCC[C@@H]1C(=O)NCCOCCOCCOCCOCCOCCC(=O)NCCCC[C@H](NC(=O)CCOCCOCCOCCOCCOCCNC(=O)[C@H]1CCCN1C(=O)[C@@H](CCCNC(=N)N)NC(=O)[C@@H](Cc1cnc[nH]1)NC(=O)[C@@H](Cc1c[nH]c2ccccc12)NC(=O)[C@@H](CO)NC(=O)[C@@H](C)NC(=O)CNC(=O)[C@H](N)CC(C)C)C(N)=O`, the Activity entry in data set [2] was “Non-Toxic”. Further, the inhibition in data set [3] was determined as 34%.
For the molecule `CC(C)C[C@@H](N)C(=O)NCC(=O)N[C@H](C)C(=O)N[C@H](CO)C(=O)N[C@H](Cc1c[nH]c2ccccc12)C(=O)N[C@H](Cc1cnc[nH]1)C(=O)N[C@H](CCCNC(=N)N)C(=O)N1CCC[C@@H]1C(=O)N[C@H](CC(=O)O)C(=O)N[C@H](CCCCN)C(=O)N[C@H](CCCCNC(=O)[C@H](CCCNC(=N)N)NC(=O)[C@H](Cc1ccc(O)cc1)NC(=O)[C@H](CO)NC(=O)[C@H](CC(C)C)NC(=O)[C@H](CO)NC(=O)[C@@H](NC(=O)[C@@H]1CCCN1C(=O)[C@@H](N)CCCCN)C(C)C)C(N)=O`, in data set [4] (read-out: IC50), the IC50 was found to be 502 nM. Moreover, the outcome in data set [5] was Active.
On to `CC(C)C[C@@H](N)C(=O)NCC(=O)N[C@H](C)C(=O)N[C@H](CO)C(=O)N[C@H](Cc1c[nH]c2ccccc12)C(=O)N[C@H](Cc1cnc[nH]1)C(=O)N[C@H](CCCNC(=N)N)C(=O)N[C@H](C)C(=O)N[C@H](CC(=O)O)C(=O)N[C@H](CCCCN)C(=O)NCCOCCOCCOCCC(=O)NCCCC[C@H](NC(=O)CCOCCOCCOCCNC(=O)[C@@H](CCCCN)NC(=O)[C@@H](CC(=O)O)NC(=O)[C@@H](C)NC(=O)[C@@H](CCCNC(=N)N)NC(=O)[C@@H](Cc1cnc[nH]1)NC(=O)[C@@H](Cc1c[nH]c2ccccc12)NC(=O)[C@@H](CO)NC(=O)[C@@H](C)NC(=O)CNC(=O)[C@H](N)CC(C)C)C(N)=O`, for which, in data set [1], the “antagonist activity (qualitative)” value was “Active”. Further, the Activity result in data set [2] was “Non-Toxic”. In addition, the inhibition in data set [3] stood at 23%.
Consider `CC(C)C[C@@H](N)C(=O)NCC(=O)N[C@H](C)C(=O)N[C@H](CO)C(=O)N[C@H](Cc1c[nH]c2ccccc12)C(=O)N[C@H](Cc1cnc[nH]1)C(=O)N[C@H](CCCNC(=N)N)C(=O)N1CCC[C@@H]1C(=O)N[C@H](CC(=O)O)C(=O)N[C@H](CCCCN)C(=O)NCCOCCOCCOCCOCCOCCC(=O)NCCCC[C@H](NC(=O)CCOCCOCCOCCOCCOCCNC(=O)[C@@H](CCCCN)NC(=O)[C@@H](CC(=O)O)NC(=O)[C@H]1CCCN1C(=O)[C@@H](CCCNC(=N)N)NC(=O)[C@@H](Cc1cnc[nH]1)NC(=O)[C@@H](Cc1c[nH]c2ccccc12)NC(=O)[C@@H](CO)NC(=O)[C@@H](C)NC(=O)CNC(=O)[C@H](N)CC(C)C)C(N)=O`, for which, in data set [1], the “antagonist activity (qualitative)” value is “Active”. Also, the Activity result in data set [2] is “Non-Toxic”.
Regarding H-KPVSLSYR-OH, the IC50 result in data set [4] (cho) was “Not Active”.
Regarding `CC(C)C[C@@H](N)C(=O)NCC(=O)N[C@H](C)C(=O)N[C@H](CO)C(=O)N[C@H](Cc1c[nH]c2ccccc12)C(=O)N[C@H](Cc1cnc[nH]1)C(=O)N[C@H](CCCNC(=N)N)C(=O)N1CCC[C@@H]1C(=O)N[C@H](CC(=O)O)C(=O)N[C@H](CCCCN)C(=O)NC(=O)[C@@H](CCCCN)NC(=O)[C@@H](CC(=O)O)NC(=O)[C@H]1CCCN1C(=O)[C@@H](CCCNC(=N)N)NC(=O)[C@@H](Cc1cnc[nH]1)NC(=O)[C@@H](Cc1c[nH]c2ccccc12)NC(=O)[C@@H](CO)NC(=O)[C@@H](C)NC(=O)CNC(=O)[C@H](N)CC(C)C`, the IC50 in data set [4] (read-out: IC50) was determined as 462 nM.
With `CC(C)C[C@@H](N)C(=O)NCC(=O)N[C@H](C)C(=O)N[C@H](CO)C(=O)N[C@H](Cc1c[nH]c2ccccc12)C(=O)N[C@H](Cc1cnc[nH]1)C(=O)N[C@H](CCCNC(=N)N)C(=O)N1CCC[C@@H]1C(=O)NCCOCCOCCOCCC(=O)NCCCC[C@H](NC(=O)CCOCCOCCOCCNC(=O)[C@H]1CCCN1C(=O)[C@@H](CCCNC(=N)N)NC(=O)[C@@H](Cc1cnc[nH]1)NC(=O)[C@@H](Cc1c[nH]c2ccccc12)NC(=O)[C@@H](CO)NC(=O)[C@@H](C)NC(=O)CNC(=O)[C@H](N)CC(C)C)C(N)=O`, the “antagonist activity (qualitative)” value in data set [1] was “Active”. The Activity entry in data set [2] is recorded as “Non-Toxic”. In data set [3], the inhibition turned out to be 28%.
`CC(C)C[C@@H](N)C(=O)NCC(=O)N[C@H](C)C(=O)N[C@H](CO)C(=O)N[C@H](Cc1c[nH]c2ccccc12)C(=O)N[C@H](Cc1cnc[nH]1)C(=O)N[C@H](CCCNC(=N)N)C(=O)N1CCC[C@@H]1C(=O)N[C@H](CC(=O)O)C(=O)N[C@H](CCCCN)C(=O)NCCOCCOCCOCCOCCOCCC(=O)N[C@@H](CCCCNC(=O)CCOCCOCCOCCOCCOCCNC(=O)[C@H](CCCNC(=N)N)NC(=O)[C@H](Cc1ccc(O)cc1)NC(=O)[C@H](CO)NC(=O)[C@H](CC(C)C)NC(=O)[C@H](CO)NC(=O)[C@@H](NC(=O)[C@@H]1CCCN1C(=O)[C@@H](N)CCCCN)C(C)C)C(N)=O`: the result in data set [5] was inactive.
The same measure, in the same setting: as for `CC(C)C[C@@H](N)C(=O)NCC(=O)N[C@H](C)C(=O)N[C@H](CO)C(=O)N[C@H](Cc1c[nH]c2ccccc12)C(=O)N[C@H](Cc1cnc[nH]1)C(=O)N[C@H](CCCNC(=N)N)C(=O)N1CCC[C@@H]1C(=O)N[C@H](CC(=O)O)C(=O)N[C@H](CCCCN)C(=O)NCCOCCOCCOCCC(=O)N[C@@H](CCCCNC(=O)CCOCCOCCOCCOCCOCCNC(=O)[C@H](CO)NC(=O)[C@H](CC(C)C)NC(=O)[C@H](CO)NC(=O)[C@@H](NC(=O)[C@@H]1CCCN1C(=O)[C@@H](N)CCCCN)C(C)C)C(N)=O`, the entry is “inactive”.
Regarding `CC(C)C[C@@H](N)C(=O)NCC(=O)N[C@H](C)C(=O)N[C@H](CO)C(=O)N[C@H](Cc1c[nH]c2ccccc12)C(=O)N[C@H](Cc1cnc[nH]1)C(=O)N[C@H](CCCNC(=N)N)C(=O)N1CCC[C@@H]1C(=O)N[C@H](CC(=O)O)C(=O)N[C@H](CCCCN)C(=O)NCCOCCOCCOCCOCCOCCOCCOCCC(=O)NCCCC[C@H](NC(=O)CCOCCOCCOCCOCCOCCOCCOCCNC(=O)[C@@H](CCCCN)NC(=O)[C@@H](CC(=O)O)NC(=O)[C@H]1CCCN1C(=O)[C@@H](CCCNC(=N)N)NC(=O)[C@@H](Cc1cnc[nH]1)NC(=O)[C@@H](Cc1c[nH]c2ccccc12)NC(=O)[C@@H](CO)NC(=O)[C@@H](C)NC(=O)CNC(=O)[C@H](N)CC(C)C)C(N)=O`, the “antagonist activity (qualitative)” value in data set [1] is “Active”. Besides, the Activity result in data set [2] is reported as “Non-Toxic”. Moreover, the inhibition in data set [3] came out at 48%.
On to `CC(C)C[C@@H](N)C(=O)NCC(=O)N[C@H](C)C(=O)N[C@H](CO)C(=O)N[C@H](Cc1c[nH]c2ccccc12)C(=O)N[C@H](Cc1cnc[nH]1)C(=O)N[C@H](CCCNC(=N)N)C(=O)N1CCC[C@@H]1C(=O)N[C@H](CC(=O)O)C(=O)N[C@H](CCCCN)C(=O)NCCOCCOCCOCCC(=O)N[C@@H](CCCCNC(=O)CCOCCOCCOCCNC(=O)[C@H](CC(C)C)NC(=O)[C@H](CO)NC(=O)[C@@H](NC(=O)[C@@H]1CCCN1C(=O)[C@@H](N)CCCCN)C(C)C)C(N)=O`, for which the result in data set [5] was inactive.
`CC(C)C[C@@H](N)C(=O)NCC(=O)N[C@H](C)C(=O)N[C@H](CO)C(=O)N[C@H](Cc1c[nH]c2ccccc12)C(=O)N[C@H](Cc1cnc[nH]1)C(=O)N[C@H](CCCNC(=N)N)C(=O)N1CCC[C@@H]1C(=O)N[C@H](CC(=O)O)C(=O)N[C@H](CCCCN)C(=O)NCCOCCOCCOCCC(=O)NCCCC[C@H](NC(=O)CCOCCOCCOCCNC(=O)[C@@H](CCCCN)NC(=O)[C@@H](CC(=O)O)NC(=O)[C@H]1CCCN1C(=O)[C@@H](CCCNC(=N)N)NC(=O)[C@@H](Cc1cnc[nH]1)NC(=O)[C@@H](Cc1c[nH]c2ccccc12)NC(=O)[C@@H](CO)NC(=O)[C@@H](C)NC(=O)CNC(=O)[C@H](N)CC(C)C)C(N)=O`: in data set [2], the Activity entry is reported as “Non-Toxic”. The inhibition in data set [3] was 67%.

The record behind these values is ChEMBL document CHEMBL4428122, “Design, synthesis, and biological characterization of novel PEG-linked dimeric modulators for CXCR4” (Bioorg Med Chem, 2016).
